Calls of active or inactive are those of the source. The rule behind the calls is not given here.
Columns and labels:
[1] = target: T1, Muscarinic acetylcholine receptor M3 (Homo sapiens, UniProt P20309); test: Agonist activity at human muscarinic M3 receptor expressed in CHO cells assessed as intracellular calcium mobilization after 10 to 15 mins by FLIPR assay; type: functional, cell-based
Target sequence in this assay (P20309 whole entry): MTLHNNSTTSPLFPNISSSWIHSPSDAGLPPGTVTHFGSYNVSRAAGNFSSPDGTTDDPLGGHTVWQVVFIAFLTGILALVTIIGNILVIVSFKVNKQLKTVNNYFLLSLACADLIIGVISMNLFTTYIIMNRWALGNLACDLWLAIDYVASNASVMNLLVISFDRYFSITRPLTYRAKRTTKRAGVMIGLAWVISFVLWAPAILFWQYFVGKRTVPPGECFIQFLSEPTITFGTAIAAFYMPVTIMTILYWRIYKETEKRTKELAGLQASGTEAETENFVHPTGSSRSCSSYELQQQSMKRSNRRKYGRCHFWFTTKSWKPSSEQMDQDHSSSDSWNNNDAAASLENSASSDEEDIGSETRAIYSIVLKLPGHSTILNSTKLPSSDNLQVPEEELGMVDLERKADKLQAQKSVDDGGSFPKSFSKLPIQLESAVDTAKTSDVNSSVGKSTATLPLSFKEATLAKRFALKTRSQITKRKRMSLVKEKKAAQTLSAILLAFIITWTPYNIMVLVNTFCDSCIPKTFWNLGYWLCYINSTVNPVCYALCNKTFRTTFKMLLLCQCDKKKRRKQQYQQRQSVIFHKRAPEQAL

[2] = target: 5-hydroxytryptamine receptor 2A (Homo sapiens, UniProt P28223); test: Binding affinity to 5HT2A receptor
[3] = target: T2, Muscarinic acetylcholine receptor M4 (Homo sapiens, UniProt P08173); test: Agonist activity at human muscarinic M4 receptor expressed in CHO cells coexpressing Galpha16 subunit assessed as intracellular calcium mobilization after 10 to 15 mins by FLIPR assay; type: functional, cell-based
T2 sequence (P08173 whole entry): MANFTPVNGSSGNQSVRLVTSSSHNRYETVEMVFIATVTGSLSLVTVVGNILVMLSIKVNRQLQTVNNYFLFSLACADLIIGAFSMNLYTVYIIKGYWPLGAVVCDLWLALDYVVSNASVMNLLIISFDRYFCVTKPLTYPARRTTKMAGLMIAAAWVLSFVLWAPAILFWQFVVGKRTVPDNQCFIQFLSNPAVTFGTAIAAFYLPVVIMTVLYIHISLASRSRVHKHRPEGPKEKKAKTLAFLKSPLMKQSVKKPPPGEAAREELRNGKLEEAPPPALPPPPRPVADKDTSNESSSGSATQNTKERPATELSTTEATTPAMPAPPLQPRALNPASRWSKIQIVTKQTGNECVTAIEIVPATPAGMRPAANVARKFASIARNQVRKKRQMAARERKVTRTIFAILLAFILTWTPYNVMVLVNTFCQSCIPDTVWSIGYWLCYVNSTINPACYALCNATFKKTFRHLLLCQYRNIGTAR

[4] = target: T3, Muscarinic acetylcholine receptor M2 (Homo sapiens, UniProt P08172); test: Agonist activity at human muscarinic M2 receptor expressed in CHO cells coexpressing Galpha16 subunit assessed as intracellular calcium mobilization after 10 to 15 mins by FLIPR assay; type: functional, cell-based
T3 sequence (P08172 whole entry): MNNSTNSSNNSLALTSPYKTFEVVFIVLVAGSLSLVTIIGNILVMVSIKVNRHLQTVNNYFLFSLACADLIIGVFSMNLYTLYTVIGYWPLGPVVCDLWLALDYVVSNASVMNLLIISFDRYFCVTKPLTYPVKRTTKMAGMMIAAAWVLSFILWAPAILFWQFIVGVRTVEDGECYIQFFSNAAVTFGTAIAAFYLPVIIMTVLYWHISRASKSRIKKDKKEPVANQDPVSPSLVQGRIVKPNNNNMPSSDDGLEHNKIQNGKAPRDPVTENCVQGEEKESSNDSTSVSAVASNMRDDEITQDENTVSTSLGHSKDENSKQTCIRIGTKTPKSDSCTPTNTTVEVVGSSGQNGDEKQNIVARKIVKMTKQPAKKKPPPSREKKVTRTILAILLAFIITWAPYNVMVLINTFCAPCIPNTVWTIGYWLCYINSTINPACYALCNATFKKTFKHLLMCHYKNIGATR

[5] = target: T4, Muscarinic acetylcholine receptor M1 (Homo sapiens) (UniProt P11229); test: Intrinsic activity at human muscarinic M1 receptor expressed in CHO cells assessed as intracellular calcium mobilization after 10 to 15 mins by FLIPR assay; type: functional, cell-based
T4 sequence (whole entry): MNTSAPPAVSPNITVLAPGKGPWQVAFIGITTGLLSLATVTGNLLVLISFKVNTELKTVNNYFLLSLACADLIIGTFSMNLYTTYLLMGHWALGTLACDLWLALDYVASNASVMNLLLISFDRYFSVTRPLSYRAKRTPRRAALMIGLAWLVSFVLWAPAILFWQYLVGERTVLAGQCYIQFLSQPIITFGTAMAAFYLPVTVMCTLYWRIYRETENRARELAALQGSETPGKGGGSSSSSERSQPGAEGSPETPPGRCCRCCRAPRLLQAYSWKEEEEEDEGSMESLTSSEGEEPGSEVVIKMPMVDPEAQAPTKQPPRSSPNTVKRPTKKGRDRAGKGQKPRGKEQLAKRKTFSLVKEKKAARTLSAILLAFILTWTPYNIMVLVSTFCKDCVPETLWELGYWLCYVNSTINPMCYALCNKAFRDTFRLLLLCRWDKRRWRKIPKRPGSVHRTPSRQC
Outline: (§1)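 Human M1 mAChR stably expressed in CHO cells; agonist-induced intracellular Ca2+ mobilization read by fluorometric imaging plate reader (FLIPR).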

[6] = target: T5, Muscarinic acetylcholine receptor M1 (Homo sapiens, UniProt P11229); test: Agonist activity at human muscarinic M1 receptor expressed in CHO cells assessed as intracellular calcium mobilization after 10 to 15 mins by FLIPR assay; type: functional, cell-based; outline: as §1
T5 sequence (P11229 whole entry): T4 sequence (whole entry)

D(3) dopamine receptor = D(3) dopamine receptor (Homo sapiens, UniProt P35462); test: Binding affinity to dopamine D3 receptor
[7] = target: Voltage-gated inwardly rectifying potassium channel KCNH2 (Homo sapiens, UniProt Q12809); test: Binding affinity to human ERG
[8] = target: T6, 5-hydroxytryptamine receptor 1A (Homo sapiens, UniProt P08908); test: Activity at 5HT1A receptor
T6 sequence (P08908 whole entry): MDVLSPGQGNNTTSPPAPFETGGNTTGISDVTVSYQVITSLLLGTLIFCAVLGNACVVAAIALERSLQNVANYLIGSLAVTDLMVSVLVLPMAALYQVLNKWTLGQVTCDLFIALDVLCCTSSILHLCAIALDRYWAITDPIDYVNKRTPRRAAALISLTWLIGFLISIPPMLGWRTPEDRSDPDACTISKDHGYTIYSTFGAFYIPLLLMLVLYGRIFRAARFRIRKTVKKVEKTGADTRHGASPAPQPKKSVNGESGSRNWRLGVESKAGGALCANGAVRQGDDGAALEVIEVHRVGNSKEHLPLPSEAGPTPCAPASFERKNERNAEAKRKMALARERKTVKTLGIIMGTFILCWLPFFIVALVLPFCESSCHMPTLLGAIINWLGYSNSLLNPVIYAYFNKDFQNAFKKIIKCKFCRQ

D(2) dopamine receptor = D(2) dopamine receptor (Homo sapiens, UniProt P14416); test: Binding affinity to dopamine D2 receptor
Rattus norvegicus [9] = test: Increase in neuronal firing rate in Sprague-Dawley rat hippocampal CA1 region at 0.3 mg/kg, iv; type: functional, organism-based; design: dose 0.3 mg/kg
Outline: (§2)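 Rat hippocampal CA1 neuronal cell firing rate recorded after iv dosing at 0.3 or 1 mg/kg. Where used, scopolamine was given at 3 mg/kg ip […] before the iv dose. Statistics by repeated measures ANOVA.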

Rattus norvegicus [10] = test: Increase in neuronal firing rate in Sprague-Dawley rat hippocampal CA1 region at 1 mg/kg, iv; type: functional; outline: as §2
[11] = target: T7, Muscarinic acetylcholine receptor M2 (Homo sapiens) (UniProt P08172); test: Intrinsic activity at human muscarinic M2 receptor expressed in CHO cells coexpressing Galpha16 subunit assessed as intracellular calcium mobilization after 10 to 15 mins by FLIPR assay; type: functional, cell-based
T7 sequence (whole entry): T3 sequence (P08172 whole entry)

[12] = Ratio of drug level in brain to blood in rat at 3 mg/kg, po; type: ADME, organism-based; design: dose 3 mg/kg, route oral
Rattus norvegicus [13] = test: Antidementia activity against scopolamine-induced amnesia in Wistar rat assessed as improvement in recall latency to transfer from bright to dark compartment administered orally 2 hrs before scopolamine challenge measured after 24 hrs post training by passive avoidance test; type: functional, organism-based
Outline: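 Rat passive avoidance task with scopolamine (0.8 mg/kg) given to induce amnesia. Test agent dosed orally at 1, 3 and 10 mg/kg. Groups compared with vehicle-treated controls and with scopolamine alone.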

[14] = target: T1, Muscarinic acetylcholine receptor M3; test: Intrinsic activity at human muscarinic M3 receptor expressed in CHO cells assessed as intracellular calcium mobilization after 10 to 15 mins by FLIPR assay; type: functional, cell-based
Target sequence in this assay (P20309 whole entry, looked up): as the sequence (P20309 whole entry) above

Rattus norvegicus [15] = test: Increase in neuronal firing rate in Sprague-Dawley rat hippocampal CA1 region at 1 mg/kg, iv pretreated with 3 mg/kg, ip mAChR antagonist scopolamine for 10 mins; type: functional, organism-based
[16] = target: T8, Muscarinic acetylcholine receptor M4 (Homo sapiens) (UniProt P08173); test: Intrinsic activity at human muscarinic M4 receptor expressed in CHO cells coexpressing Galpha16 subunit assessed as intracellular calcium mobilization after 10 to 15 mins by FLIPR assay; type: functional, cell-based
T8 sequence (whole entry): T2 sequence (P08173 whole entry)

[17] = target: T9, Muscarinic acetylcholine receptor M5 (Homo sapiens, UniProt P08912); test: Agonist activity at human muscarinic M5 receptor expressed in CHO cells assessed as intracellular calcium mobilization after 10 to 15 mins by FLIPR assay; type: functional, cell-based
T9 sequence (P08912 whole entry): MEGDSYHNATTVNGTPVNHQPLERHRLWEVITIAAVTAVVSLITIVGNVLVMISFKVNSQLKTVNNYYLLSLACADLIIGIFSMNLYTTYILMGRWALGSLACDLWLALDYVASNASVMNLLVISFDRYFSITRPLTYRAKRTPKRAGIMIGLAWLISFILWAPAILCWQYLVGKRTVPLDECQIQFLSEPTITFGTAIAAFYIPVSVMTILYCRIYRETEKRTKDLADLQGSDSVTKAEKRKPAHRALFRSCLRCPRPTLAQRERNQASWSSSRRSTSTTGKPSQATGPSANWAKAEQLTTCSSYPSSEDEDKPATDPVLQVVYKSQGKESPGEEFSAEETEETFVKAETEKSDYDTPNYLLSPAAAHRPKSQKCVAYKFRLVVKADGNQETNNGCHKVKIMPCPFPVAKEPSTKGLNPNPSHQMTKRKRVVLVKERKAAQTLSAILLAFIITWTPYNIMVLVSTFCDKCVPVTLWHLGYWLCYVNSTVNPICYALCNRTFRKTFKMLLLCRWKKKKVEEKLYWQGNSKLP

[18] = Blood clearance in rat at 1 mg/kg, iv; type: ADME, organism-based; design: dose 1 mg/kg, route intravenous
Liver microsomes = test: Intrinsic clearance in human liver microsomes; type: ADME, Microsome
[19] = Half life in rat at 1 mg/kg, iv; type: ADME, organism-based; design: dose 1 mg/kg, route intravenous; settings: in vivo
[20] = Half life in rat at 3 mg/kg, po; type: ADME, organism-based; design: dose 3 mg/kg, route oral; settings: in vivo

Voltage-gated inwardly rectifying potassium channel KCNH2, sequence (Q12809 whole entry): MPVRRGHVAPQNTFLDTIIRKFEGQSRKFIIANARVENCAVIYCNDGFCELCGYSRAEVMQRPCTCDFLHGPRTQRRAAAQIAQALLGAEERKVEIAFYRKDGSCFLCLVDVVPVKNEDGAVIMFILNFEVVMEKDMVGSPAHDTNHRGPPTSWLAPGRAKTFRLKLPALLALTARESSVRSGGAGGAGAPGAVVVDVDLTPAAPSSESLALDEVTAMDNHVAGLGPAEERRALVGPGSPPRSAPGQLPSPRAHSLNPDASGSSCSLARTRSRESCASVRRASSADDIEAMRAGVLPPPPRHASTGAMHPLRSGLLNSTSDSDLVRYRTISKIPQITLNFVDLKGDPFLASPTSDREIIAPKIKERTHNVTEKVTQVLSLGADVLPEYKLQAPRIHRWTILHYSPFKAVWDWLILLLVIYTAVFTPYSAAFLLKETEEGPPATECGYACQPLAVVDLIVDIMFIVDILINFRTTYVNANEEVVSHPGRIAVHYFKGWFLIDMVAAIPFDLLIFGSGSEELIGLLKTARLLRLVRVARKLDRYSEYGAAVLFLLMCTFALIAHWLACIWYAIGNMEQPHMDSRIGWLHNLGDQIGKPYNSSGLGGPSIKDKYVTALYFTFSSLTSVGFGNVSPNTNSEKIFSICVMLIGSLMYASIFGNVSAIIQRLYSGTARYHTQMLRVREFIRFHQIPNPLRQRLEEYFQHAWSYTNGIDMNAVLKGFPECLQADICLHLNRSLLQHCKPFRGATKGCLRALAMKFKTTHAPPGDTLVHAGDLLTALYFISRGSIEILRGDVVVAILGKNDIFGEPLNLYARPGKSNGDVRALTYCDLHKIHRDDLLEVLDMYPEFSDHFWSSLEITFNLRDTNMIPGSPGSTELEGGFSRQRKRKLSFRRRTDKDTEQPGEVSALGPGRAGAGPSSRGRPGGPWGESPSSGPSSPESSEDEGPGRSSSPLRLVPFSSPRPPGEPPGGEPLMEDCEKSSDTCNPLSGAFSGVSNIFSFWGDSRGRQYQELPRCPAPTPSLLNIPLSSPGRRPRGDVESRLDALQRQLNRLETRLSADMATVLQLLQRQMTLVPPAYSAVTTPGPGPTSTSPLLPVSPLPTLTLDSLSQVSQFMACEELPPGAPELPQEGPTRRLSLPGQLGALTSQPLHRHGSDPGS
5-hydroxytryptamine receptor 2A, sequence (P28223 whole entry): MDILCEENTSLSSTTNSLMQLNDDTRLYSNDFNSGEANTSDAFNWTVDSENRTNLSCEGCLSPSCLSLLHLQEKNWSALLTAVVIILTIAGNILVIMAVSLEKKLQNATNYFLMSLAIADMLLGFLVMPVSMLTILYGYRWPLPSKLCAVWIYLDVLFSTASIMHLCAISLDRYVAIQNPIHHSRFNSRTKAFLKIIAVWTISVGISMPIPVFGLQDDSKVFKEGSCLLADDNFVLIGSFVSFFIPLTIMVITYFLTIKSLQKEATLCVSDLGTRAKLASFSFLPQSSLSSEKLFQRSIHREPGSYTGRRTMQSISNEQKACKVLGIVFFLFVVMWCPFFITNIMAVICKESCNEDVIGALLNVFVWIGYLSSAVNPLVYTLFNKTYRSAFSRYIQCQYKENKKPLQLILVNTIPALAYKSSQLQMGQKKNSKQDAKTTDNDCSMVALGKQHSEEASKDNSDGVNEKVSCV
D(2) dopamine receptor, sequence (P14416 whole entry): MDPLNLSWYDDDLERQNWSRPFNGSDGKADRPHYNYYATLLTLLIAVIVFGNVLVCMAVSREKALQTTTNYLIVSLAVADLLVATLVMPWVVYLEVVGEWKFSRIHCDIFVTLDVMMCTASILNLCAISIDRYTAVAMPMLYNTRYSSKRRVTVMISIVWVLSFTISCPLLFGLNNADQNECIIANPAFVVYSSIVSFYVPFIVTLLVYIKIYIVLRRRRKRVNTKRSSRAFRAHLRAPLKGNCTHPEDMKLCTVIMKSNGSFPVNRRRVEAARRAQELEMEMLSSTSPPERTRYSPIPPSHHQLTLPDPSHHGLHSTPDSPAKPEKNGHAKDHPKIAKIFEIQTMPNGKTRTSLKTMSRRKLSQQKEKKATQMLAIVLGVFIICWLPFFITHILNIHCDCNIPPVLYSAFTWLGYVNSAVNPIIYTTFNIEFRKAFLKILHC
D(3) dopamine receptor, sequence (P35462 whole entry): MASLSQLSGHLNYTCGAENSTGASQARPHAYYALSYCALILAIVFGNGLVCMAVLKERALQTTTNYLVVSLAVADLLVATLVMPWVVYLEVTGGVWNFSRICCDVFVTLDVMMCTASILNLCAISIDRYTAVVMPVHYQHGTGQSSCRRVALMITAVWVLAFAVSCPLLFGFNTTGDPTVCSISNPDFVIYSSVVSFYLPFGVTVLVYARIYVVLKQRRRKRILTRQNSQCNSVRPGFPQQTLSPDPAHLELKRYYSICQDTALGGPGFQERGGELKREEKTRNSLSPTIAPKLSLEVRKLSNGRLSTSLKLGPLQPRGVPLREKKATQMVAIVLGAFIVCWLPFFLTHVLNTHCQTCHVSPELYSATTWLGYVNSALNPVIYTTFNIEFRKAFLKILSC

Compound	EC50 [1] [nM]	EC50 [3] [nM]	EC50 [4] [nM]	Intrinsic activity [5] [%]	EC50 [6] [nM]	IC50 [7] [nM]	Intrinsic activity [11] [%]	Kp [12]	Intrinsic activity [14] [%]	Intrinsic activity [16] [%]	further results
O=c1[nH]c2ccccc2n1C1CCN(CCCOc2ccc(F)cc2)CC1	> 25100	> 25100	> 25100	86	398	79.4	–	–	–	–	Ki [2]: 3.16 nM; Ki (D(3) dopamine receptor): 1.26 nM; EC50 [8]: 50.1 nM; Ki (D(2) dopamine receptor): 0.501 nM
Cc1cc2c(cc1F)[nH]c(=O)n2C1CCN(C2CCOCC2)CC1	–	501	–	94	–	12600	71	0.6	58	71	Activity (Rattus norvegicus [9]): inactive; fold change (FC) (Rattus norvegicus [10]): 3; Activity (Rattus norvegicus [13]): Dose-dependent effect; Activity (Rattus norvegicus [15]): inactive
O=c1[nH]c2ccccc2n1C1CCN(C2CCOCC2)CC1	> 10000	–	–	101	–	–	88	–	–	77	EC50 [17]: > 10000 nM; clearance [18]: 68 mL/min/kg; CLH (Liver microsomes): 0.5 mL/min/g; half-life [19]: 0.5 h
Cc1ccc2[nH]c(=O)n(C3CCN(C4CCOCC4)CC3)c2c1	3980	631	631	92	5.01	25100	71	0.6	72	68	half-life [20]: 2.6 h

From ChEMBL document CHEMBL2146410, “Novel N-Substituted Benzimidazolones as Potent, Selective, CNS-Penetrant, and Orally Active M1 mAChR Agonists” (ACS Med Chem Lett, 2010)
